KCNK9 block: KCNK9 potassium channel inhibitors, primary screen, HEK293 cells, thallium flux | FluxOR thallium flux fluorescence; active compounds read low | B-score at 10 µM | hit rate 1.2% among 310,000;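 active = ratio B-score over 3 SD below the library mean, with starting fluorescence within 5 SD of its mean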;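 also: negative B-score means less thallium flux so channel inhibition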
KCNK3 block: human KCNK3 channel inhibitors, primary screen, CHO cells, FluxOR thallium flux, B-score. Potassium channel subfamily K member 3 (Homo sapiens), O14649. FluxOR fluorescence; active compounds read low. B-score at 10 µM. hit rate 0.84% among 340,000. AID 602410, 2012;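 active = B-score under library mean minus 4 SD, starting fluorescence ratio at most library mean plus 5 SD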;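 also: more negative B-score means stronger inhibition of thallium flux through KCNK3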
KCNQ1 pot: potentiators or activators of KCNQ1 channel, primary screen, cell-based, thallium flux, high-throughput; hit rate 0.35% among 310,000; B-score at 10 µM; CHO-K1 KCNQ1, thallium flux FluxOR fluorescence; active compounds read high; Potassium voltage-gated channel subfamily KQT member 1 (Homo sapiens), P51787; AID 2648, 2010;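 active = fluorescence ratio B-score, a plate-corrected score, at least three library SD, with initial intensity B-score within 5 SD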
Target sequence (P51787 whole entry, looked up): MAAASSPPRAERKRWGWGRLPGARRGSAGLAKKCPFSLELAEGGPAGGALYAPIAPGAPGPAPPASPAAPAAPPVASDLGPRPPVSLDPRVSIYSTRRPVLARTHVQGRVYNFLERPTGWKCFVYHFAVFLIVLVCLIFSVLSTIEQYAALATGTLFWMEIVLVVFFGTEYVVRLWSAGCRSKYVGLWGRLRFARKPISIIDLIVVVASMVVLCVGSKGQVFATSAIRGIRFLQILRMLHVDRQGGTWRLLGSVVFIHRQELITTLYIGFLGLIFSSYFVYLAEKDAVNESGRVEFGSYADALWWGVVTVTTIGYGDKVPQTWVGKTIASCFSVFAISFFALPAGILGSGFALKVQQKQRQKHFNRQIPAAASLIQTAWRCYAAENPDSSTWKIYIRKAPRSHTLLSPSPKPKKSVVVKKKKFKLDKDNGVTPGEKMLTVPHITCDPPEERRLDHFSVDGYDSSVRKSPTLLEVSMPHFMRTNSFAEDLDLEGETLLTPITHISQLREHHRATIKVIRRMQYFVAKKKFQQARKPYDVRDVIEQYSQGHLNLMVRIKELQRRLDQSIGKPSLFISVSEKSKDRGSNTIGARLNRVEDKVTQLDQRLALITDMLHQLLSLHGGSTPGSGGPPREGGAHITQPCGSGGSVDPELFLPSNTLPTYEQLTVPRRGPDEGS
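Assay system: CHO-K1 cells stably expressing KCNQ1. Medium: assay buffer for compound exposure, DMSO matched across wells. Timing: 37 °C overnight plating, 90-min dark dye load, 20-min compound pretreatment. Signal: kinetic FluxOR fluorescence, 10 s baseline plus 110 s post-stimulus.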
hERG rescue: hERG rescue from dofetilide block, primary screen, cell-based, CHO-hERG, FluxOR thallium flux, dofetilide IC70; hit rate 0.51% among 310,000; activation (rescue from dofetilide block), less the hit threshold, % at 10 µM; dofetilide IC70 present;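 active = activation above the mean of controls blocked by dofetilide plus 5 SD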;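 also: thallium influx through hERG after potassium depolarization seen as dye fluorescence rise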
Kir21 inh: inhibitors of mouse Kir2.1 inward-rectifier potassium channel; Inward rectifier potassium channel 2 (Mus musculus), P35561; HEK293-Kir2.1, FluxOR thallium flux fluorescence; active compounds read low; B-score at 10 µM; hit rate 0.85% among 310,000; AID 1672, 2009;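 active = fluorescence ratio B-score at or below minus 3 SD of library scores, with starting-brightness B-score within 2 SD, cut at about -4.2 in these data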;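 also: channel flux triggered by added potassium and thallium sulfate stimulus; B-score of peak minus minimum fluorescence over baseline after thallium stimulus; more negative B-score means stronger Kir2.1 block with less thallium influx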
KCNQ1 inh: inhibitors of human KCNQ1 channel, primary screen, cell-based, thallium flux, high-throughput. Potassium voltage-gated channel subfamily KQT member 1 (Homo sapiens), P51787. CHO-K1 KCNQ1, FluxOR thallium flux fluorescence; active compounds read high. B-score at 10 µM. hit rate 1.3% among 310,000;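 active = compounds whose thallium flux B-score, printed positive for inhibition, exceeds three library SD while starting fluorescence stays within three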;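 also: channel opened by potassium depolarization with thallium stimulus after 20 min compound exposure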
* = called active by the depositor; i = inactive; x = no result shown. Only some compounds are listed: those with a hit (about 3.7% of all), similar ones and a draw of the others.

SMILES	KCNK9 block	KCNK3 block	KCNQ1 pot	hERG rescue	Kir21 inh	KCNQ1 inh
CCOC(=O)CN1NC2(CCC(C(C)(C)C)CC2)NC1=S (stereo unspecified)	i	i	i	8.7*	-0.1	i
CC1(C)CC[C@]2(CO)[C@@H](O)C[C@]3(C)C(=CCC4[C@@]5(C)CC[C@H](O)C(C)(C)C5CC[C@]43C)[C@@H]2C1 (stereo partly specified)	i	x	34*	0	0.6	i
CCOc1ccc(OCCOC(=O)CN2C(=O)NC3(CCCC3)C2=O)cc1	i	i	i	-15	1.5	i
CCOC(=O)C1=NN(C(=O)c2ccc(C)cc2)C(O)(c2ccc(Cl)cc2)C1 (stereo unspecified)	i	i	79*	76*	0.42	i
COCCn1c(COc2ccc(C)cc2)nc2ccccc21	i	i	i	-5	0.71	i
COc1cccc(C=NCC(C)N=Cc2cccc(OC)c2O)c1O (stereo unspecified)	i	i	i	5.2*	0.12	i
CN1C(=O)/C(=C/c2cc(N=Nc3ccccc3)ccc2O)SC1=S	i	i	i	-8	0.54	7*
COc1ccc(CCNC(=O)CCSc2nc(-c3ccco3)cc(C(F)(F)F)n2)cc1OC	i	i	i	-4	-4.4*	i
O=C1CC(c2ccccc2)Sc2nc3ccccc3n21 (stereo unspecified)	i	i	i	42*	-2.2	i
Cc1ccc(S(=O)(=O)NN2C(=O)/C(=C/c3ccc(F)cc3)SC2=S)cc1	i	i	i	-2	2.4	i
COc1ccc(NC(=O)Nc2cccc3c2O[C@H](CN(C)Cc2ccc(-c4ccccc4)cc2)[C@@H](C)CN([C@H](C)CO)C3=O)cc1	x	i	x	x	x	x
CCN(c1ccccc1)S(=O)(=O)c1ccc(NC(=S)NC(=O)c2ccc(Br)o2)cc1	i	i	12*	11*	-0.54	i
O=C(CN(c1cccc(Br)c1)S(=O)(=O)c1ccccc1)N/N=C/c1cc([N+](=O)[O-])ccc1O	i	i	i	-20	-0.02	16*
FC(F)(F)c1cccc(NC(=S)NCc2ccccn2)c1	i	i	i	-4	-0.84	i
O=C(O)CSc1nnc(SCc2cccc3ccccc23)s1	i	i	i	-13	0.44	i
COc1ccc(NC(=O)COc2ccc(N(C)S(=O)(=O)c3ccc(Cl)cc3)cc2)cc1OC	i	i	i	-23	2.2	10*
COCCn1c(C)cc(C(=O)COc2ccc(N(C)S(=O)(=O)c3ccc(C)cc3)cc2)c1C	x	i	x	x	x	x
COC(=O)c1sc(NC(=O)c2oc3ccccc3c2C)nc1C	i	i	i	-2	0.32	i
CN(c1ccccc1)S(=O)(=O)c1ccc(NC(=O)c2ccccc2)cc1	i	i	i	-10	-0.78	i
COCCCn1c(=O)c2ccccc2n(Cc2ccc(C)cc2)c1=O	-7.7*	i	i	-9	-0.82	i
Cc1[nH]c2ccccc2c1/C=C(\C#N)C(=O)NCc1ccccc1	i	i	i	0	-3.8	i
O=c1[nH]cc(N=Cc2cc([N+](=O)[O-])ccc2O)c(=O)[nH]1	i	x	i	-14	-0.46	i
COc1ccc2[nH]c(=O)c(CN(Cc3ccco3)C(c3nnnn3Cc3ccccc3)C(C)C)cc2c1 (stereo unspecified)	i	i	i	-9	-0.39	7*
O=S(=O)(NCc1csc(-c2ccccc2)n1)c1ccc(Cl)s1	i	i	i	-13	-4.6*	i
O=C1Nc2cc(C(=O)NCCN3CCCCCC3)ccc2S/C1=C\c1ccccc1	i	i	i	-28	-4.9*	i
SMILES	KCNK9 block	KCNK3 block	KCNQ1 pot	hERG rescue	Kir21 inh	KCNQ1 inh
Cc1[nH]nc2c1C(c1ccsc1)C1=C(CC(C)(C)CC1=O)N2 (stereo unspecified)	i	i	i	-5	0.5	i
CC(C)(C)NCCOCCOc1ccccc1-c1ccccc1	i	i	i	-11	-1.3	i
COc1cccc(CNCCc2c[nH]c3ccccc23)c1OCc1ccccc1	i	i	i	-15	-9.5*	i
O=C(c1cccc(C(F)(F)F)c1)C1CCCN(C(=O)CN2CCCC2=O)C1 (stereo unspecified)	i	i	i	-9	1.8	i
COc1ccc(C(=O)COC(=O)CCNS(=O)(=O)c2ccccc2)c(OC)c1	i	i	i	-19	0.22	i
CN(C)S(=O)(=O)c1cccc(C(=O)Nc2n[nH]c(C(F)(F)F)n2)c1	i	i	i	-6	1.6	i
O=[N+]([O-])c1ccccc1NC1CCN(Cc2ccccc2)CC1	i	i	i	3	-7*	i
CC1C/C(=C/c2cccs2)C(=O)/C(=C/c2cccs2)C1 (stereo unspecified)	-7.4*	i	i	-16	-0.07	i
Cc1cc(OCC(=O)Nc2cnn(CCCC(=O)O)c2)ccc1Cl	i	i	i	-5	0.52	i
O=c1[nH]c(C(Cl)(Cl)Cl)nc2ccc3ccccc3c12	i	i	25*	5.1*	0.06	i
COCCNC(=O)C(=O)N/N=C/c1ccc(C(=O)OC)cc1	i	i	i	14*	-0.09	i
COc1cccc(NC(=O)C2C3C=CC(C3)C2C(=O)O)c1 (stereo unspecified)	i	i	i	7.4*	0.95	i
Cc1ccc(S(=O)(=O)n2nc(OC(=O)c3cccc(F)c3)cc2N)cc1	i	i	i	-2	0.5	i
CC(=O)/C(=C/N(C)C)C(=O)Nc1ccc(Cl)cc1Cl	i	i	i	-7	-0.06	10*
CC(C)(C)OC(=O)N1Cc2[nH]c3ccccc3c2C[C@@H]1C(=O)O	x	i	x	x	x	x
COC(=O)CCN(C(=O)c1cc([N+](=O)[O-])cc([N+](=O)[O-])c1)c1ccccn1	i	i	i	-5	-0.32	i
N#Cc1nc(Cc2cccc3ccccc23)oc1N1CCCCC1	i	i	i	-8	0.02	6*
CC(=O)NNC(=O)c1nc(-c2ccccc2)c(C)o1	i	i	i	-11	2.6	i
Nc1c(-c2ccccc2)cnn1-c1cccc(Cl)c1	-7*	i	i	-12	0.28	i
N#Cc1nc(COc2ccc(Cl)cc2)oc1N1CCCCCC1	x	-8.7*	x	x	x	x

Screens (PubChem BioAssay)
